Screens: PubChem BioAssay, several laboratories
An excerpt weighted towards active compounds, which were near 3.4% of everything screened.
VIM-2 inh: blocks Pseudomonas aeruginosa VIM-2 metallo-beta-lactamase. AID 1527. inhibition, % at 5.6 µM. 290,000 compounds, 0.89% hits. purified VIM-2, nitrocefin hydrolysis, epi-absorbance fluorescence;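 active = inhibition above the mean of all tested compounds plus 3 SD, cutoff set per screening run, cut at about 7.5% in these data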;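 also: red hydrolysis product quenches plate fluorescence so inhibitors raise well fluorescence; 0% = enzyme with DMSO and 100% = DMSO without enzyme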
MEKK3 PB1 HTS: MEKK3-MEK5 PB1 interaction, increase or decrease; Q99759; bead-based flow cytometry, Alexa488-MEK5 binding to MEKK3; actives lie on both sides; 0 = blocked by unlabeled MEK5, 100 = vehicle; binding response (% of control), % at 10 µM; 290,000 compounds, 1.4% hits; AID 1529;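 active = binding response more than 3 SD above or below the average of its plate-row segment, actives on both sides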;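 also: Alexa488 bead fluorescence after subtracting the streptavidin-only scavenger bead signal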
Target sequence (Q99759 whole entry, looked up): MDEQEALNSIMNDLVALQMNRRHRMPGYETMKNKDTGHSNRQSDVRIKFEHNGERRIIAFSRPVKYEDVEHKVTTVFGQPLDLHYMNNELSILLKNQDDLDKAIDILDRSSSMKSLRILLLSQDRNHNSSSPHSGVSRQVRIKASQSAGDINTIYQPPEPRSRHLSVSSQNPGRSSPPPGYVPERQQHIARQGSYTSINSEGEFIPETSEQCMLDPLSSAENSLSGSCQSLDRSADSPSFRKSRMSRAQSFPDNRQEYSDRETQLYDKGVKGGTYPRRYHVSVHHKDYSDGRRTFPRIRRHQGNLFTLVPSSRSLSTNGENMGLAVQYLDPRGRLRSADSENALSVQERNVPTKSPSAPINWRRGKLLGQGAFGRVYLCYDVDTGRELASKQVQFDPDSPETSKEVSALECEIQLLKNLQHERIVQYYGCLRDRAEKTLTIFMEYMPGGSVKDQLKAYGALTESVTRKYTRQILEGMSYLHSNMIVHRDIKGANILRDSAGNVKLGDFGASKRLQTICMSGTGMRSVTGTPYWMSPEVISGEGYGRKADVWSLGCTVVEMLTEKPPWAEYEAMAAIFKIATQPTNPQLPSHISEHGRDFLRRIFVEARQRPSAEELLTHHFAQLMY
MEKK2 mut-MEK5: signal of MEK5 binding to mutant human MEKK2 PB1 domain | bead flow cytometry, Alexa488-MEK5 binding to MEKK2 mutant | percent response, % at 10 µM | 290,000 compounds, 0.35% hits | AID 1530; in the data active = percent response above about 24%, passing the limit was not always enough
IMP-1 inh: blocks Pseudomonas aeruginosa IMP-1 metallo-beta-lactamase. inhibition, % at 5.6 µM. 290,000 compounds, 0.45% hits. AID 1556. purified IMP-1, nitrocefin hydrolysis, epi-absorbance fluorescence;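 active = inhibition above the mean plus 3 SD of all compounds in the same screening run, cut at about 4.5% in these data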;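 also: 0% = IMP-1 with DMSO and 100% = DMSO wells lacking enzyme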
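Material – recombinant IMP-1 enzyme, purified · Amount – IMP-1 0.2 nM before substrate addition · Medium – HEPES buffer pH 7.1 with ZnSO4 and Brij 35 · Timing – 25 °C, 15 min preincubation, 25 min reaction · Measured by – plate fluorescence quenching by hydrolysis product, ex 480/em 530 nm · Read-out – percent enzyme inhibition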
MEKK2wt PB1 HTS: raises or lowers MEK5 binding to wildtype human MEKK2 PB1 domain. Q9Y2U5. bead flow cytometry, Alexa488-MEK5 binding to MEKK2 WT; actives lie on both sides. binding response (% of control), % at 10 µM. 290,000 compounds, 1.1% hits. AID 1531; in the data active = binding response below about 67% or above about 130%
MEKK2wt confirm: raises or lowers MEK5 binding to wildtype human MEKK2, retest; AID 1892; shares compounds with MEKK3 PB1 HTS; 5,900 compounds, 2.4% hits; binding response (% of control), % at 10 µM; bead flow cytometry, Alexa488-MEK5 binding to MEKK2 WT; actives lie on both sides; in the data active = binding response below about 16% or above about 210%; inactive = in between
MEKK2mut-MEK5: signal of MEK5 binding to mutant human MEKK2, retest. shares compounds with MEKK3 PB1 HTS. bead flow cytometry, Alexa488-MEK5 binding to MEKK2 mutant. percent response, % at 10 µM. 5,900 compounds, 2% hits; in the data active = percent response mostly above about 71%, no sharp cut-off; inactive = mostly below about 38%;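 also: higher means compound restores mutant binding toward wildtype level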
MEKK3-MEK5 inh: confirmation of inhibitors of MEK5 binding to human MEKK3. shares compounds with MEKK3 PB1 HTS. 5,900 compounds, 1.8% hits. bead flow cytometry, Alexa488-MEK5 binding to MEKK3; stronger effect = lower value. binding response (% of control), % at 10 µM. AID 1894;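 active = binding response below 72% of control, or above a set upper limit, though filed actives all read lower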;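 also: 100% = DMSO only wells and 0% = binding blocked by excess unlabeled MEK5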
* = called active by the depositor; . = not tested or not shown; [ ] = dose if it differs, or a comment.

SMILES | VIM-2 inh | MEKK3 PB1 HTS | MEKK2 mut-MEK5 | IMP-1 inh | MEKK2wt PB1 HTS | MEKK2wt confirm | MEKK2mut-MEK5 | MEKK3-MEK5 inh
CS(=O)(=O)N1CCN(C(=O)Cc2cccs2)CC1 | -1 | 63*[inhibitor] | -9 | -1 | 79 | 111 | 13 | 109
COc1ccc(CCC(=O)Nc2sc(C(=O)N(C)C)c(C)c2C#N)cc1 | -4 | 100 | 2 | -1 | 102 | . | . | .
CCCCN(Cc1ccco1)C(=O)c1cc2c(=O)[nH]c3ccc(C)cc3c2s1 | 7 | 97 | -3 | -4 | 96 | . | . | .
CCOP(=O)(O)c1ccccc1OCCOc1ccccc1P(=O)(O)OCC | -3 | 107 | 4 | -2 | 107 | . | . | .
Cc1cc2nc3c(=O)n(CCc4ccccc4)c(=O)[nH]c3nc2cc1N | 5 | 107 | 4 | 3 | 100 | . | . | .
CCS(=O)(=O)N1N=C(c2ccc(NS(C)(=O)=O)cc2)CC1c1ccccc1 (configuration not stated) | -2 | 32*[inhibitor] | . | -2 | . | 76 | -9 | 74
O=C(/C=C/c1cccs1)N1CCN(c2ccc(F)cc2)CC1 | -1 | 76 | -30 | -5 | 62*[inhibitor] | 100 | 0 | 100
Brc1ccc(-n2c(SCc3nc4ccccc4[nH]3)nnc2-c2ccncc2)cc1 | 0 | 150* | 0 | 0 | 108 | 102 | 2 | 100
CCc1sc(/C=C(/C#N)C(N)=S)cc1[N+](=O)[O-] | 3 | 90 | -15 | -2 | 85 | . | . | .
COc1cc(/C=N/NC(=S)Nc2cccc(C(=O)O)c2)ccc1O | 3 | 143* | 2 | -4 | 111 | 102 | 9 | 102
NC(=O)COC(=O)c1ccccc1OCc1ccccc1Cl | -4 | 125 | 457* | -2 | 640* | 102 | 3 | 103
CN(C)CCCn1c(SCC(=O)N2c3ccccc3Sc3ccccc32)nc2ccccc2c1=O | -1 | 103 | 45 | -2 | 166* | 157 | 25 | 102
O=[N+]([O-])c1cc(C(F)(F)F)ccc1NCCNC(=S)Nc1ccc(Cl)cc1 | -1 | 107 | 19 | 0 | 139* | 131 | 20 | 108
CCOc1ccc(C(=O)Nc2cccc(-c3nc4cccnc4o3)c2)cc1Cl | -2 | 104 | 3 | 0 | 101 | . | . | .
CCN(CC)CCN1CNC(=S)N(c2ccccc2OC)C1 | -1 | 104 | 11 | -1 | 128 | . | . | .
COc1ccc(-n2nc3c(N)n[nH]c3cc2=O)cc1 | -3 | 67*[inhibitor] | -15 | -3 | 71 | 70 | -6 | 68*
O=C1Nc2ccc(Br)cc2C1(O)c1ccccc1 (configuration not stated) | -2 | 114 | 13 | -1 | 109 | . | . | .
C/C(=N\Nc1nc(-c2cc(C)ccc2C)cs1)c1cc2c(ccc3ccccc32)oc1=O | -4 | 98 | 0 | -2 | 92 | . | . | .
Cc1nc(CNC(=O)C2CCC(=O)N(CCc3ccc(Cl)cc3)C2)sc1C (configuration not stated) | -3 | 103 | 8 | -2 | 109 | . | . | .
O=S(=O)(NC1CCCC1)c1ccc(S(=O)(=O)N(Cc2cccs2)CC2CCCO2)cc1 (configuration not stated) | -3 | 1.0*[inhibitor] | -31 | -2 | -2.0*[inhibitor] | 102 | 4 | 105
O=Nc1c(-c2cccc([N+](=O)[O-])c2)nc2ncccn12 | 2 | 91 | -3 | 0 | 89 | . | . | .
Clc1ccc2oc(-c3cccnc3NCc3ccccc3)nc2c1 | -2 | 104 | 1 | -1 | 101 | . | . | .
O=C(O)c1ccccc1COc1ccccc1Cl | -1 | 109 | 7 | 0 | 108 | . | . | .
CN(C)CCCNC(=O)c1ccc(-c2nc(-c3ccc(Cl)cc3)cs2)cc1 | 0 | 107 | 40 | -3 | 252* | 199 | 47 | 108
COc1ccccc1/C=C/C(=O)NCC(=O)n1nc(C)cc1C | 1 | 58*[inhibitor] | -40 | 0 | 59*[inhibitor] | 101 | 0 | 104
SMILES | VIM-2 inh | MEKK3 PB1 HTS | MEKK2 mut-MEK5 | IMP-1 inh | MEKK2wt PB1 HTS | MEKK2wt confirm | MEKK2mut-MEK5 | MEKK3-MEK5 inh
COC(=O)Nc1nncs1 | -4 | 96 | 0 | -3 | 97 | . | . | .
CC(C)Cn1c(O)c(/C=C2\C=NN=C2c2ccccc2)sc1=S | -2 | 133* | 0 | -2 | 100 | 102 | 4 | 103
Cc1ccccc1NC(=O)C1(NC(=O)c2cccc(N3C(=O)CSC3c3ccccc3)c2)CCCCC1 (configuration not stated) | -1 | 122* | 6 | -2 | 103 | 103 | 1 | 101
O=C(NC1CCCCC1)C(c1ccc(Cl)cc1)N(C(=O)c1ccccn1)c1cccnc1 (configuration not stated) | -3 | 96 | -11 | -2 | 86 | . | . | .
COc1cc2nc(N3CCNCC3)nc(N)c2cc1OC | 1 | 99 | -3 | 0 | 106 | . | . | .
CC(=O)Nc1ccc(NC(=O)CN(c2ccc([N+](=O)[O-])cc2)S(=O)(=O)c2ccccc2)cc1 | -3 | 103 | 4 | -2 | 100 | . | . | .
CCNC(=O)COC(=O)C1CCC(=O)N(c2ccc(OC)cc2)C1c1ccc(OC)cc1 (configuration not stated) | -7 | 98 | 0 | -1 | 97 | . | . | .
O=C(O)c1cccc(NC(=O)c2ccccc2NC(=O)c2cccc([N+](=O)[O-])c2)c1 | 1 | 102 | 0 | 1 | 106 | . | . | .
O=C(NCc1ccccc1Br)C1CCCO1 (configuration not stated) | -3 | 96 | -5 | -2 | 95 | . | . | .
COCCCNC(=O)COc1ccc(Cl)c(C)c1 | 1 | 87 | -5 | -2 | 92 | . | . | .
Cc1ccccc1C(=O)Nc1nnc(S(=O)(=O)N2CCCCC2)s1 | -2 | 101 | -5 | -2 | 96 | . | . | .
COc1ccc(NC(=O)CSc2c3c(nc4ccccc24)CCC3)c(OC)c1 | -4 | 89 | -1 | -3 | 95 | . | . | .
CS(=O)(=O)N1N=C(c2cccs2)CC1c1ccccc1O (configuration not stated) | -2 | 77 | -7 | 1 | 0.0*[inhibitor] | 101 | 2 | 101
CCC(=O)N1CCc2cc(Br)cc(S(=O)(=O)NCCN3CCCCC3CC)c21 (configuration not stated) | -2 | 57*[inhibitor] | -10 | -2 | 68 | 103 | 0 | 100
CC1=C(C(N)=O)C(c2ccccc2)n2nc(-c3ccncc3)nc2N1 (configuration not stated) | -1 | 114 | 7 | -3 | 118 | . | . | .
COc1ccc(-c2nn(-c3ccccc3)cc2/C=N/N=C(N)N)cc1OC | 4 | 110 | 3 | -3 | 148* | 176 | 35 | 111
C=C(C)[C@@H]1CC=C(CN2CCC(N3CCC(C(=O)N4CCCC4)CC3)CC2)CC1 | -2 | 94 | 31 | -1 | 142* | 129 | 19 | 110
CC(C)c1nnc(NC(=O)C2CCCN2C(=O)Nc2ccccc2F)s1 (configuration not stated) | -2 | 151* | 7 | -3 | 129 | 100 | -3 | 100
COc1ccc(CNCCc2ccc(Cl)cc2)cc1OCc1ccccc1 | -1 | 2.0*[inhibitor] | -83 | -1 | 2.0*[inhibitor] | 145 | 23 | 108
